Consider four substances from PMC10871333 (bioRxiv, 2024).

In one series the test system is HP1α. The conditions noted are these: ref [27]; cited from earlier work.
The target of series [1] is T1, HP1α-DNA condensates (Homo sapiens, UniProt P45973). In words: FRAP of Alexa-488 labeled HP1α in HP1α-DNA condensates. The format is physicochemical. The conditions noted are these: for FRAP dynamics of HP1α, in words: HP1α-DNA condensates, all three DNA lengths, no histone peptide. The essentials:
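Alexa-488 maleimide-labeled HP1α (~1%) mixed with unlabeled protein to 20uM in 70mM KCl, 20mM HEPES, 1mM DTT, pH 7.4. DNA 40nM (2.5kbp) to 9nM (10kbp), with or without H3K9me3 peptide up to 42μM, at 23°C. A 0.5–1um area bleached on a spinning-disc confocal. Recovery was fitted to an exponential to give mobile fraction (I0) and half-time ln(2)/β.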

Series [2] concerns the target T1, HP1α-DNA condensates. Kind of series: Microrheology. In kind it is physicochemical. An outline of the steps:
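HP1α at 20 μM with 40nM 2.5kbp, 20nM 4kbp or 9nM 10kbp DNA, with or without 10 or 42μM H3K9me3 peptide. 200nm carboxylated fluorescent beads were embedded and tracked on a spinning-disc confocal (x63/1.4NA oil) at 200ms interval, 1000 frames, 10–50ms exposure, 23°C ± 2°C. Beads near boundaries were avoided. 2D MSD was time- and ensemble-averaged, and α was taken as the log-log slope versus lag time.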

For series [3], the system named is DNA (2.5kbp, 4kbp, 10kbp). Kind of series: Phase separation of HP1α with DNA of different length. The format is physicochemical. The essentials: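 HP1α was 0.22um-filtered, buffer-exchanged and mixed with dsDNA to 20uM HP1α (12.5–20μM tested) and nanomolar DNA. Buffer was 70mM KCl, 20mM HEPES, 1mM DTT, pH 7.5, in a 7ul reaction at 23°C on Pluronic F-127–treated slides. Imaging used wide-field DIC with a ×40 air objective at t=0 and 60 min.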

Setting [4] is: 70mM KCl, 20mM HEPES, 1mM DTT, pH 7.5.
Where [5] appears, read: with HP1α 12.5μM-20μM, 70mM KCl, 20mM HEPES, 1mM DTT, pH 7.5.

Several values for one entry are separate records, joined by “and”; a condition that tells them apart may be missing. Identical values can stand only once.

T1 sequence (P45973 whole entry): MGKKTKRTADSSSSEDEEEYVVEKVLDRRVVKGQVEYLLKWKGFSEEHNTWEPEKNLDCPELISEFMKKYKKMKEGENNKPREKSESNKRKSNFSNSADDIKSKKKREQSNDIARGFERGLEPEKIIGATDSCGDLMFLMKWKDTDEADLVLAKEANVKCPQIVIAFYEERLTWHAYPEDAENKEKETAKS

Take “H3K4me3: human N-terminal histone H3 tail (residues 1–22) with trimethylation of lysine 4, purchased from Bachem”: the “binding of HP1α chromodomain to histone H3 mark” value (from here on “binding of HP1α chromodomain”) in the series with HP1α was “does not bind”.

On to “H3K9me3: human N-terminal histone H3 tail (residues 1–22) with trimethylated lysine 9, purchased from Bachem [reference compound]”, for which the “mobile fraction of HP1α in condensates with peptide, 10μM peptide” value with HP1α-DNA condensates [1] (H3K9me3 peptide 10μM, Alexa488-HP1α, 2.5kbp DNA condensates, FRAP) is ~ 100%. The “binding of HP1α chromodomain” value in the series with HP1α was “recognizes and binds specifically”. The “decrease in α with H3K9me3 compared with lengthening the DNA to 10kbp” value with HP1α-DNA condensates [2] (2.5kb DNA condensates) is on record as “more pronounced”.

“HP1α: Recombinantly expressed and purified HP1α (MW = 22kDa) from Biomatik Corporation”: the “morphology with 4kbp DNA (9nM or 15nM) at t=0min and t=60min” value in series [3] (20μM HP1α, DIC 40x) is “spherical condensates can be seen”. The “morphology change with 10kbp DNA (9nM or 15nM) over 1hour” value in series [3] (20μM HP1α, t=0min and t=60min, DIC 40x) is “changes in the morphology (from asymmetric to spherical)”. For the same substance, in series [3] (setting [4]), the “assembly morphology with 10kbp DNA” value is recorded as “assemblies with an asymmetric morphology were initially observed before transitioning to spherical droplets”; the “droplet morphology with 2.5kbp and 4kbp DNA” value is listed as “spherical droplets appeared instantaneously”; the “time of transition from asymmetric to spherical droplets with 10kbp DNA” value was not above 1 h. For the same substance, in series [3] (same HP1α concentration, 70mM KCl, 20mM HEPES, 1mM DTT, pH 7.5), the “solubility / phase behavior of HP1α in the absence of DNA” value is reported as “remains soluble”. In series [3] (three DNA lengths (2500, 4000, 10000 bp) at nanomolar concentrations, 70mM KCl, 20mM HEPES, 1mM DTT, pH 7.5, 23°C, DIC 40x), the “phase separation with DNA” value was “undergoes phase separation”. For the same substance, in series [3] (setting [5]), the “DNA concentration inducing phase separation, 2500 bp DNA” value is 30 nM and the “DNA concentration inducing phase separation, 10000 bp DNA” value was determined as 9 nM. Further, the “FRAP dynamics of HP1α, in words” value in the series with HP1α-DNA condensates [1] was “remain dynamic”. Also, the “FRAP dynamics of HP1α, in words” value in the series with HP1α-DNA condensates [1] (listed as HP1a) is on record as “rapid recovery”. In addition, in the series with HP1α-DNA condensates [2] (20 μM HP1α and 9nM 10kbp DNA, no peptide, 200nm beads, 200ms interval, 23°C), the “average diffusive exponent α, 10kbp DNA condensates” value is on record as 0.58±0.05. Moreover, in the series with HP1α-DNA condensates [2] (20 μM HP1α and 20nM 4kbp DNA, no peptide, 200nm beads, 200ms interval, 23°C), the “average diffusive exponent α, 4kbp DNA condensates” value is listed as 0.72±0.02. Besides, the “diffusive exponent α, 2.5kbp DNA condensates” value with HP1α-DNA condensates [2] (20 μM HP1α and 40nM 2.5kbp DNA, no peptide, 200nm beads, 200ms interval, 23°C) is 0.85±0.06 and ~ 0.85±0.06.

Turning to “unmodified H3: unmodified human N-terminal histone H3 tail (residues 1–22), purchased from Bachem”, the “binding of HP1α chromodomain” value in the series with HP1α is “does not bind”.
